This note sets out measurements from ChEMBL document CHEMBL1649306, “Arylimidamide DB766, a potential chemotherapeutic candidate for Chagas' disease treatment” (Antimicrob Agents Chemother, 2010).

Values joined by “and” are separate entries in the source; they are usually repeats but may differ in a detail not shown here. Equal values may be shown once. Active and inactive are the calls of the source. The rule behind the calls is not given here.

Data set [1] deals with Mus musculus. In words: Toxicity in […](H-2k) mouse assessed as effect on GPT level at 100 mg/kg/day, po. Format: organism-based. Also on record: route oral. The note with it: in vivo.
Data set [2] has as its system Mus musculus. Description: Cardiotoxicity in […] mouse assessed as effect on heart rate level at 100 mg/kg/day, ip. Format: toxicity, organism-based. On the set-up: route intraperitoneal. Conditions: in vivo. In short, it runs like this: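 Colombian strain, 5 × 10³ bloodstream forms i.p. into male C3H/He mice; 100 mg/kg/day given i.p. or by gavage (0.1 ml) daily for 10 doses from parasitemia onset. Mice sedated with diazepam (20 mg/kg i.p.), supine; eight-lead ECG from subcutaneous limb needle electrodes plus precordial lead II. Signal-averaged ECG; heart rate as beats per minute.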

Data set [3] concerns Trypanosoma cruzi. In words: Antitrypanosomal activity against Trypanosoma cruzi Y bloodstream forms infected in Swiss-Webster mouse assessed as decrease in parasite-induced cardiac inflammation in mouse at 100 mg/kg/day, ip administered 5 days postinfection for 10 alternate days measured after 14 days postinfection. Format: functional, Heart. On the set-up: scale not given: the % may be the effect or the level left. The note with it: route intraperitoneal.

The test system of data set [4] is Trypanosoma cruzi. In words: Antitrypanosomal activity against Trypanosoma cruzi Y bloodstream forms infected in Swiss-Webster mouse assessed as reduction in parasite-induced weight loss at 100 mg/kg/day, ip administered 5 days postinfection for 10 consecutive days measured after 120 days. It counts as functional, organism-based. In short, it runs like this: (§1)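 Body weight of infected, treated mice followed from 0 to 120 dpi.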

Data set [5] deals with Trypanosoma cruzi. Description: Selectivity ratio of IC50 for Trypanosoma cruzi Y bloodstream forms to IC50 for Trypanosoma cruzi Y amastigotes. It counts as functional.
Data set [6] can be described thus: Toxicity in […] mouse assessed as mortality at cumulative dose of 100 mg/kg, ip measured after 48 hrs. The note with it: in vivo, read-out: Activity. On the set-up: dose 100 mg/kg, route intraperitoneal. It counts as organism-based. An outline of the steps:
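Uninfected 8–10-week-old female and male Swiss Webster and C3H/He (H-2k) mice injected i.p. on day 1 every 2 h with escalating doses: 5, 15, 30, 50 and 100 mg/kg (cumulative 20, 50, 100, 200 mg/kg). Toxic and subtoxic signs inspected on days 2–3 per OECD guidelines; tolerated dose set at 48 h.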

The subject of data set [7] is Trypanosoma cruzi. Description: Antitrypanosomal activity against Trypanosoma cruzi Y bloodstream forms infected in Swiss-Webster mouse assessed as decrease in parasitemia at 100 mg/kg/day, ip administered 8 days postinfection measured on day 120. Format: functional. Conditions: route intraperitoneal. In short, it runs like this: (§2)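 Male Swiss mice infected i.p. with 10^4 Y strain bloodstream forms. Given 0.2 ml i.p. at 5 and 8 dpi, or daily for 10 days from 5 dpi; reference drug given by gavage. Parasitemia measured by the Pizzi-Brener method, cumulative mortality checked daily to 120 dpi, n ≥ 6 per group.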

The test system of data set [8] is Trypanosoma cruzi. Description: Antitrypanosomal activity against bloodstream forms of Trypanosoma cruzi Y infected in Swiss mouse cardiomyocytes assessed as parasite mitochondrial swelling at 10 ug/ml after 2 hrs by transmission electron microscopy. Format: functional, organism-based. In short, it runs like this:
(§3)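 Y-strain bloodstream trypomastigotes treated 2 to 24 h at 37°C. Fixed 60 min at 4°C in 2.5% glutaraldehyde in 0.1 M cacodylate, pH 7.2. Postfixed 1 h at 4°C in 1% OsO4 with 0.8% potassium ferricyanide. Acetone-dehydrated, Epon-embedded, sections stained with uranyl acetate and lead citrate, ultrastructure examined by TEM.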

Data set [9] has as its system Trypanosoma cruzi. In words: Antitrypanosomal activity against bloodstream forms of Trypanosoma cruzi Y infected in Swiss mouse cardiomyocytes assessed as parasite mitochondrial swelling at 10 ug/ml after 24 hrs by transmission electron microscopy. Format: functional, organism-based. An outline of the steps: as §3
Data set [10] deals with Trypanosoma cruzi. In words: Antitrypanosomal activity against Trypanosoma cruzi Y bloodstream forms infected in Swiss mouse cardiomyocytes assessed as parasite crista dilation at 10 ug/ml after 24 hrs by transmission electron microscopy. Format: functional, organism-based.
The test system of data set [11] is Mus musculus. Description: Toxicity in male Swiss-Webster mouse assessed as weight loss at cumulative dose of 200 mg/kg, ip measured after 48 hrs. Format: organism-based. Also on record: dose 200 mg/kg, route intraperitoneal. Conditions: in vivo. An outline of the steps: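 Acute toxicity in 8–10-week-old Swiss Webster mice. i.p. injections every 2 h of 5, 15, 30, 50 and 100 mg/kg (cumulative 200 mg/kg) on day 1. Toxic and subtoxic signs inspected on days 2 and 3 per OECD guidelines; outcome read 48 h after injection.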

Data set [12] deals with Trypanosoma cruzi. In words: Antitrypanosomal activity against Trypanosoma cruzi Y bloodstream forms infected in Swiss-Webster mouse assessed as decrease in parasite load at 25 mg/kg/day, ip administered 5 days postinfection for 10 consecutive days measured after 8 days. Format: functional. On the set-up: scale not given: the % may be the effect or the level left. Conditions: route intraperitoneal. An outline of the steps:
as §2

In data set [13] the test system is Trypanosoma cruzi. Description: Antitrypanosomal activity against Trypanosoma cruzi Y bloodstream forms infected in Swiss-Webster mouse assessed as survival of mouse at 25 mg/kg/day, ip administered 5 days postinfection for 10 consecutive days measured on day 120. It counts as functional, organism-based. In short, it runs like this:
as §2

Data set [14] deals with Trypanosoma cruzi. Description: Antitrypanosomal activity against Trypanosoma cruzi Y bloodstream forms infected in Swiss-Webster mouse assessed as reduction in parasite-induced weight loss in mouse at 25 mg/kg/day, ip administered 5 days postinfection for 10 consecutive days measured on day 120. It counts as functional, organism-based. An outline of the steps:
as §1

The test system of data set [15] is Trypanosoma cruzi. Description: Antitrypanosomal activity against Trypanosoma cruzi Columbian bloodstream forms infected in C3H mouse assessed as decrease in parasite load at 25 mg/kg/day, ip administered 21 days postinfection measured on day 44. Format: functional. On the set-up: scale not given: the % may be the effect or the level left. The note with it: route intraperitoneal. An outline of the steps: (§4)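 C3H/He mice infected i.p. with 10^2 Colombian strain bloodstream forms. Treatment started at parasitemia onset (21 dpi) with daily doses for 10 treatments, 0.1 ml i.p. Parasitemia measured by the Pizzi-Brener method; n ≥ 6 parasitemic mice per group.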

Data set [16] has as its system Trypanosoma cruzi. In words: Antitrypanosomal activity against Trypanosoma cruzi Columbian bloodstream forms infected in C3H mouse assessed as decrease in parasite load at 50 mg/kg/day, ip administered 21 days postinfection measured on day 45. Format: functional, organism-based. In short, it runs like this: as §4
Data set [17] has as its system Trypanosoma cruzi. Description: Antitrypanosomal activity against Trypanosoma cruzi Columbian bloodstream forms infected in C3H mouse assessed as reduction in parasite-induced weight loss at 100 mg/kg/day, po administered 5 days postinfection for 10 consecutive days measured after 120 days. It counts as functional, organism-based. An outline of the steps:
as §1

Data set [18] concerns Trypanosoma cruzi. Description: Antitrypanosomal activity against Trypanosoma cruzi Columbian bloodstream forms infected in C3H mouse assessed as reduction in parasite-induced weight loss at 25 mg/kg/day, ip administered 5 days postinfection for 10 consecutive days measured after 120 days. It counts as functional, organism-based. An outline of the steps: as §1
Data set [19] has as its system Trypanosoma cruzi. In words: Antitrypanosomal activity against Trypanosoma cruzi Columbian bloodstream forms infected in C3H mouse assessed as decrease in parasite load at 100 mg/kg/day, ip administered 5 days postinfection for 10 consecutive days measured after 41days post infection. It counts as functional, organism-based. In short, it runs like this: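 C3H/He mice infected i.p. with 10^3 or 5 × 10^3 Colombian strain bloodstream forms. Treated daily for 10 days with 0.1 ml i.p. or by gavage, reference drug given by gavage. Parasitemia measured by the Pizzi-Brener method; n ≥ 6 parasitemic mice per group.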

Data set [20] concerns Trypanosoma cruzi. Description: Antitrypanosomal activity against Trypanosoma cruzi Columbian bloodstream forms infected in C3H mouse assessed as decrease in parasite load in 25 mg/kg/day, po administered 5 days postinfection for 10 consecutive days measured after 120 days. It counts as functional, organism-based.
The subject of data set [21] is Trypanosoma cruzi. In words: Antitrypanosomal activity against Trypanosoma cruzi Columbian bloodstream forms infected in C3H mouse assessed as decrease in parasite-induced cardiac inflammation at 100 mg/kg/day, ip administered 5 days postinfection for 10 consecutive days measured after 43 days. On the set-up: scale not given: the % may be the effect or the level left. The note with it: route intraperitoneal. It counts as functional, Heart. An outline of the steps: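 Male C3H/He mice infected i.p. with 5 × 10^3 Colombian strain bloodstream forms, given 100 mg/kg/day i.p. daily for 10 days. At 43 dpi, H&E-stained 3 μm heart sections scored for amastigote nests and infiltrates (>10 mononuclear cells) over at least 100 fields. Three sections each from at least three mice.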

As for `CC(C)Oc1cc(NC(=N)c2ccccn2)ccc1-c1ccc(-c2ccc(NC(=N)c3ccccn3)cc2OC(C)C)o1`, the Activity entry with Mus musculus [1] is reported as “Non-toxic”; in the data set on Mus musculus [2], “Toxic”; in the data set with Trypanosoma cruzi [3] it was 78%; in the data set on Mus musculus [11] it was 10%; in the data set with Trypanosoma cruzi [12] it was 88%; with Trypanosoma cruzi [15], 73%. In the data set with Trypanosoma cruzi [21], the Activity was 75%. Also, the result with Trypanosoma cruzi [4], in the data set with Trypanosoma cruzi [8], in the data set on Trypanosoma cruzi [9], with Trypanosoma cruzi [10], in the data set on Trypanosoma cruzi [13] and in the data set with Trypanosoma cruzi [19] was Active. The Selectivity ratio in the data set on Trypanosoma cruzi [5] was >533 and 714. For the same molecule, the mortality at 48 h in [6] is 80%. The inhibition in vivo (usually the share of the control response that was lost under treatment) at 100 mg/kg/day in the data set on Trypanosoma cruzi [7] is greater than 99%. In addition, the outcome in the data set on Trypanosoma cruzi [14], in the data set with Trypanosoma cruzi [16], in the data set on Trypanosoma cruzi [17], in the data set on Trypanosoma cruzi [18] and with Trypanosoma cruzi [20] was inactive.
